ChEMBL document CHEMBL4428057, “Discovery, Synthesis, and Evaluation of 2,4-Diaminoquinazolines as a Novel Class of Pancreatic β-Cell-Protective Agents against Endoplasmic Reticulum (ER) Stress” (J Med Chem, 2016)
The source made the active and inactive calls. The rule behind the calls is not given here.

Key:
INS1 [1] = test: Protection against tunicamycin induced endoplasmic reticulum stress in rat INS-1 cells assessed as increase in cell viability after 3 days by CellTiter-Glo assay relative to control; format: functional
Procedure, shortened: (§1)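 INS-1 cells at 3×10^3/well (384-well) co-treated with Tm 0.1 µg/mL and compound for 72 h; CellTiter-Glo ATP luminescence. Activity is % rescue, with Tm alone = 0% and DMSO without Tm = 100%. EC50 from ten 2-fold serial dilutions by curve fit; triplicate.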

INS1 [2] = test: Protection against tunicamycin induced endoplasmic reticulum stress in rat INS-1 cells assessed as increase in cell viability after 3 days by CellTiter-Glo assay; format: functional, cell-based; settings: INS1, 72 h; procedure, shortened: as §1
INS1 [3] = test: Protection against tunicamycin induced endoplasmic reticulum stress in rat INS-1 cells assessed as increase in cell viability at 5 uM after 72 hrs by CellTiter-Glo assay; format: functional, cell-based
INS1 [4] = test: Protection against tunicamycin induced endoplasmic reticulum stress in rat INS-1 cells assessed as increase in cell viability at 30 uM after 72 hrs by CellTiter-Glo assay; format: functional, cell-based

In the case of `OC[C@@H]1CCCN1c1nc(NCCc2ccccc2Cl)c2ccccc2n1`, the “%max” value (INS1 [1]) is reported as 50.6% and the EC50 (INS1 [2]) is reported as 1440 nM.

`OC[C@@H]1CCCN1c1nc(NCCc2ccccc2)c2ccccc2n1` was tested, and the “%max” value (INS1 [1]) was 54.4% and the EC50 (INS1 [2]) was 480 nM.

`COc1ccc(CNc2nc(N3CCC[C@H]3CO)nc3ccccc23)cc1OC` was tested, and the “%max” value (INS1 [1]) was 44.9% and the EC50 (INS1 [2]) was 1850 nM.

`COc1ccccc1CCNc1nc(N2CCC[C@H]2CO)nc2ccccc12` was tested, and the “%max” value (INS1 [1]) was 56.6% and the EC50 (INS1 [2]) was 3560 nM.

With `OC[C@@H]1CCCN1c1nc(NCCc2ccccc2F)c2ccccc2n1` the “%max” value (INS1 [1]) was 52.5% and the EC50 (INS1 [2]) was 1700 nM.

In the case of `COc1cccc(CCNc2nc(N3CCC[C@H]3CO)nc3ccccc23)c1`, the “%max” value (INS1 [1]) is reported as 54.9% and the EC50 (INS1 [2]) is reported as 1510 nM.

With `OC[C@@H]1CCCN1c1nc(NCCc2ccccc2Br)c2ccccc2n1` the “%max” value (INS1 [1]) was 39% and the EC50 (INS1 [2]) was 1880 nM.

In the case of `OC[C@@H]1CCCN1c1nc(NCCc2ccc(F)cc2)c2ccccc2n1`, the “%max” value (INS1 [1]) is reported as 56.2% and the EC50 (INS1 [2]) is reported as 2130 nM.

`OC[C@@H]1CCCN1c1nc(NCCc2ccc(Cl)cc2)c2ccccc2n1` was tested, and the “%max” value (INS1 [1]) was 57.3% and the EC50 (INS1 [2]) was 510 nM.

`OC[C@@H]1CCCN1c1nc(NCCc2cccc(F)c2)c2ccccc2n1` was tested, and the “%max” value (INS1 [1]) was 51.3% and the EC50 (INS1 [2]) was 1150 nM.

For `COc1ccc(CNc2nc(N3CCCCC3CO)nc3ccccc23)cc1OC` (configuration not stated), the “%max” value (INS1 [1]) was 69.4% and the EC50 (INS1 [2]) was 3640 nM.

In the case of `OC[C@@H]1CCCN1c1nc(NCCc2ccc(Br)cc2)c2ccccc2n1`, the “%max” value (INS1 [1]) is reported as 44.1% and the EC50 (INS1 [2]) is reported as 650 nM.

For `OCC1CCCCN1c1nc(NCc2ccccc2)c2ccccc2n1` (configuration not stated), the “%max” value (INS1 [1]) was 56.4% and the EC50 (INS1 [2]) was 230 nM.

For `Cc1ccc(CCNc2nc(N3CCC[C@H]3CO)nc3ccccc23)cc1`, the “%max” value (INS1 [1]) was 34.2% and the EC50 (INS1 [2]) was 660 nM.

With `OC[C@@H]1CCCN1c1nc(NCCc2cccc(Br)c2)c2ccccc2n1` the “%max” value (INS1 [1]) was 53.2% and the EC50 (INS1 [2]) was 780 nM.

For `COc1ccc(CNc2nc(N3CCC[C@H]3CO)nc3ccccc23)cc1`, the “%max” value (INS1 [1]) was 57.2% and the EC50 (INS1 [2]) was 4050 nM.

`OCC1CCCCN1c1nc(NCc2ccc(Cl)cc2)c2ccccc2n1` (configuration not stated) was tested, and the “%max” value (INS1 [1]) was 54.7% and the EC50 (INS1 [2]) was 210 nM.

For `OC[C@@H]1CCCN1c1nc(NCCc2cccc(Cl)c2)c2ccccc2n1`, the “%max” value (INS1 [1]) was 51.5% and the EC50 (INS1 [2]) was 1050 nM.

For `COc1ccc(CNc2nc(N3CCCC[C@@H]3CO)nc3ccccc23)cc1`, the Activity (INS1 [3]) was “Active”.

`COc1ccc(CNc2nc(N3CCCC[C@H]3CO)nc3ccccc23)cc1` was tested, and the Activity (INS1 [3]) was “Active”.

For `Nc1nnc(Sc2cc(-n3cccc3)c(Cl)cc2[N+](=O)[O-])[nH]1`, the Activity (INS1 [4]) was “Active”.

For `OCC1CCCCN1c1nc(NCCc2ccccc2Br)c2ccccc2n1` (racemic), the “%max” value (INS1 [1]) was 44.2% and the EC50 (INS1 [2]) was 1410 nM.

In the case of `OCC1CCCCN1c1nc(NCCc2ccc(F)cc2)c2ccccc2n1` (racemic), the “%max” value (INS1 [1]) is reported as 47.5% and the EC50 (INS1 [2]) is reported as 310 nM.

With `Cc1ccc(CCNc2nc(N3CCCCC3CO)nc3ccccc23)cc1` (racemic) the “%max” value (INS1 [1]) was 33.6% and the EC50 (INS1 [2]) was 140 nM.

With `OCC1CCCCN1c1nc(NCCc2ccc(Cl)cc2)c2ccccc2n1` (racemic) the “%max” value (INS1 [1]) was 57.6% and the EC50 (INS1 [2]) was 170 nM.

In the case of `OCC1CCCCN1c1nc(NCCc2ccccc2F)c2ccccc2n1` (racemic), the “%max” value (INS1 [1]) is reported as 60.3% and the EC50 (INS1 [2]) is reported as 1460 nM.

For `OCC1CCCCN1c1nc(NCCc2ccccc2)c2ccccc2n1` (racemic), the “%max” value (INS1 [1]) was 55.7% and the EC50 (INS1 [2]) was 360 nM.

In the case of `COc1cccc(CCNc2nc(N3CCCCC3CO)nc3ccccc23)c1` (racemic), the “%max” value (INS1 [1]) is reported as 69.2% and the EC50 (INS1 [2]) is reported as 2590 nM.

With `OCC1CCCCN1c1nc(NCCc2cccc(Br)c2)c2ccccc2n1` (racemic) the “%max” value (INS1 [1]) was 51.7% and the EC50 (INS1 [2]) was 770 nM.

In the case of `OCC1CCCCN1c1nc(NCCc2cccc(Cl)c2)c2ccccc2n1` (racemic), the “%max” value (INS1 [1]) is reported as 46.2% and the EC50 (INS1 [2]) is reported as 790 nM.

With `OCC1CCCCN1c1nc(NCCc2cccc(F)c2)c2ccccc2n1` (racemic) the “%max” value (INS1 [1]) was 57.3% and the EC50 (INS1 [2]) was 1880 nM.

For `OCC1CCCCN1c1nc(NCCc2ccc(Br)cc2)c2ccccc2n1` (racemic), the “%max” value (INS1 [1]) was 52.8% and the EC50 (INS1 [2]) was 340 nM.

With `COc1ccc(CCNc2nc(N3CCCCC3CO)nc3ccccc23)cc1` (racemic) the “%max” value (INS1 [1]) was 58.6% and the EC50 (INS1 [2]) was 310 nM.

For `OCC1CCCCN1c1nc(NCCc2ccccc2Cl)c2ccccc2n1` (racemic), the “%max” value (INS1 [1]) was 51.4% and the EC50 (INS1 [2]) was 470 nM.

With `COc1ccccc1CCNc1nc(N2CCCCC2CO)nc2ccccc12` (racemic) the “%max” value (INS1 [1]) was 46.9% and the EC50 (INS1 [2]) was 1600 nM.
